In ChEMBL document CHEMBL4834436, “Discovery of the S1P2 Antagonist GLPG2938 (1-[2-Ethoxy-6-(trifluoromethyl)-4-pyridyl]-3-[[5-methyl-6-[1-methyl-3-(trifluoromethyl)pyrazol-4-yl]pyridazin-3-yl]methyl]urea), a Preclinical Candidate for the Treatment of Idiopathic Pulmonary Fibrosis” (J Med Chem, 2021):
Values after ≈ are worked out from the molar mass of the structure shown. Active and inactive are the calls of the source. The calls are words filed in the database; no cut-off is given here.

How the values were obtained:
[1] = target: Voltage-gated inwardly rectifying potassium channel KCNH2 (Homo sapiens, UniProt Q12809); test: Inhibition of human ERG
[2] = Clearance in Sprague-Dawley rat at 1 mg/kg, iv measured up to 24 hrs by LC-MS/MS analysis; assay type: ADME, organism-based; conditions: in vivo
In short: (§1)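 Male Sprague-Dawley rats (6–8 weeks), n = 3 per route; iv bolus 1 mg/kg in PEG200/water 60/40; gavage 5 or 10 mg/kg in PEG400/MC 0.5% after ≥12 h fast. Li-heparin plasma sampled to 24 h, LC-MS/MS, noncompartmental analysis. Plasma protein binding: 5 μM compound, 4 h incubation.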

[3] = Clearance in beagle dog at 1 mg/kg, iv measured up to 24 hrs by LC-MS/MS analysis; assay type: ADME, organism-based, Canis lupus familiaris; conditions: in vivo
In short: (§2)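 Non-naive male Beagle dogs (n = 3) given 1 mg/kg iv as 10 min infusion; after 3-day washout, oral gavage 5 or 1 mg/kg in PEG400/MC 0.5% or MC 0.5% after ≥12 h fast. Jugular or cephalic blood into lithium heparin to 24 h; plasma analysed. Plasma protein binding: 5 μM compound, 4 h incubation.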

[4] = Plasma protein binding Sprague-Dawley rat plasma at 5 uM incubated for 4 hrs; assay type: ADME, cell-free; conditions: read-out: PPB (converted); in short: as §1
[5] = Volume of distribution at steady state in CD1 mouse at 1 mg/kg, iv measured up to 24 hrs by LC-MS/MS analysis; assay type: ADME, organism-based; conditions: in vivo, read-out: Vdss
In short: (§3)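 Male CD1 mice, composite design, n = 6 per route; iv 1 mg/kg in PEG200/water 60/40, oral gavage 5 mg/kg in Tween 80/MC 0.5% or PEG400/MC 0.5% after ≥12 h fast. Li-heparin blood sampled to 24 h, plasma by LC-MS/MS; noncompartmental analysis. Plasma protein binding: 5 μM compound, 4 h incubation.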

[6] = Oral bioavailability in Sprague-Dawley rat at 5 mg/kg measured up to 24 hrs by LC-MS/MS analysis; assay type: ADME, organism-based; conditions: in vivo; in short: as §1
[7] = Thermodynamic solubility in FaSSGF at pH 1.6; assay type: physicochemical; conditions: read-out: Therm_solubility
Mus musculus = test: Antifibrotic activity against intranasal bleomycin-induced C57BL/6 mouse lung fibrosis model assessed as reduction in Ashcroft score at 1 to 10 mg/kg, po twice daily for 14 days; assay type: functional, organism-based; conditions: dose 1-10 mg/kg, time 14.0 day
In short: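 Male C57BL/6 mice (7–8 weeks on arrival, one week acclimation) given bleomycin intranasally; prophylactic oral dosing twice daily for 14 days. Lungs scored histologically by Matsuse-modified Ashcroft score; 14–15 mice per group; Mann–Whitney vs bleomycin/vehicle.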

[8] = target: T1, Sphingosine 1-phosphate receptor 2 (Homo sapiens, UniProt O95136); test: Antagonist activity at recombinant human S1P2 receptor expressed in CHO cells assessed as EC80 S1P-induced activation incubated for 4 hrs in presence of [35S]GTPgammaS by Topcount reader; assay type: functional, cell-based
In short: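 Membranes from stable lines overexpressing recombinant human S1P2, preincubated with PVT-WGA SPA beads, mixed with compound serial dilutions, [35S]GTPγS and S1P at EC80. Incubated 4 h at room temperature, centrifuged, scintillation counted. Antagonist mode; IC50 as geometric mean of ≥2 runs.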

[9] = target: T1, Sphingosine 1-phosphate receptor 2; test: Antagonist activity at human S1P2 receptor expressed in CHO cells assessed as EC80 S1P-induced calcium flux measured for 3 mins by fluorescence assay; assay type: functional, cell-based
In short: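 Same dye-loaded, starved human S1P2-CHO cells; after agonist readout, 15 min at 37 °C, then stimulated with S1P at EC80, fluorescence read 3 min. Max/baseline ratio normalized to vehicle and S1P EC80. 10-point 1/3 dilutions from 20 μM final; IC50 derived; geometric mean of ≥2 runs.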

[10] = Intrinsic clearance unbound in human liver microsomes at 1 uM […] by LC-MS/MS analysis; assay type: ADME, Microsome
[11] = Half life in CD1 mouse at 1 mg/kg, iv measured up to 24 hrs by LC-MS/MS analysis; assay type: ADME, organism-based; conditions: in vivo; in short: as §3
[12] = Half life in beagle dog at 1 mg/kg, iv measured up to 24 hrs by LC-MS/MS analysis; assay type: ADME, organism-based, Canis lupus familiaris; conditions: in vivo; in short: as §2
Fibroblast = test: Prevention of S1P-induced human pulmonary fibroblasts contraction in collagen gel lattice mixture pretreated with TGFbeta for 72 hrs followed by treated at 0.5 to 5 uM compound incubated for 2 hrs then treated with S1P for 1 hr; assay type: functional, cell-based; conditions: dose 0.5-5 µM, time 96.0 hrs, in the assay text read “96 hrs” for “72 hrs”
In short: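 Normal human lung fibroblasts pretreated 4 days with 1 ng/mL TGF-β, embedded in neutralized collagen I gels (200,000 cells/gel), kept 72 h in serum-free FGM with TGF-β for stress build-up. Compound added for 2 h, then 1 μM S1P; gels released and incubated 1 h at 37 °C; gel area imaged. Mean with 95% CI.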

[13] = Volume of distribution at steady state in Sprague-Dawley rat at 1 mg/kg, iv measured up to 24 hrs by LC-MS/MS analysis; assay type: ADME, organism-based; conditions: in vivo, read-out: Vdss; in short: as §1
[14] = Clearance in CD1 mouse at 1 mg/kg, iv measured up to 24 hrs by LC-MS/MS analysis; assay type: ADME, organism-based; conditions: in vivo; in short: as §3
[15] = Plasma protein binding CD1 mouse plasma at 5 uM incubated for 4 hrs; assay type: ADME, cell-free; conditions: read-out: PPB (converted); in short: as §3
[16] = Thermodynamic solubility in FaSSIF; assay type: physicochemical; conditions: read-out: Therm_solubility
[17] = Plasma protein binding beagle dog plasma at 5 uM incubated for 4 hrs; assay type: ADME, cell-free, Canis lupus familiaris; conditions: read-out: PPB (converted); in short: as §2
[18] = target: T1, Sphingosine 1-phosphate receptor 2; test: Antagonist activity at recombinant human S1P2 receptor in HFL1 cells assessed as inhibition of EC80 S1P-induced IL8 release incubated for 16 to 24 hrs in presence of 2% HSA by ELISA; assay type: functional, cell-based
In short: (§4)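 HFL-1 lung fibroblasts seeded in 96- or 384-well plates, then medium replaced by starvation medium with 1% heat-inactivated FBS, ±1.95% HSA (2% HSA condition), 16–24 h. 10-point 1/3 dilutions, 30 μM top final, 1 h, then S1P at EC80 (without HSA: 1 μM 96-well or 0.5 μM 384-well; with HSA: 5 or 2 μM).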

[19] = Half life in Sprague-Dawley rat at 1 mg/kg, iv measured up to 24 hrs by LC-MS/MS analysis; assay type: ADME, organism-based; conditions: in vivo; in short: as §1
[20] = Intrinsic clearance unbound in mouse liver microsomes at 1 uM […] by LC-MS/MS analysis; assay type: ADME, Microsome
[21] = Volume of distribution at steady state in beagle dog at 1 mg/kg, iv measured up to 24 hrs by LC-MS/MS analysis; assay type: ADME, organism-based, Canis lupus familiaris; conditions: in vivo, read-out: Vdss; in short: as §2
[22] = target: T1, Sphingosine 1-phosphate receptor 2; test: Antagonist activity at recombinant human S1P2 receptor in HFL1 cells assessed as inhibition of EC80 S1P-induced IL8 release incubated for 16 to 24 hrs in absence of HSA by ELISA; assay type: functional, cell-based; in short: as §4
[23] = Oral bioavailability in CD1 mouse at 5 mg/kg measured up to 24 hrs by LC-MS/MS analysis; assay type: ADME, organism-based; conditions: in vivo; in short: as §3
[24] = target: T1, Sphingosine 1-phosphate receptor 2; test: Antagonist activity at recombinant human S1P2 receptor in HFL1 cells assessed as inhibition of EC80 S1P-induced IL8 release measured as unbound concentration incubated for 16 to 24 hrs in presence of 2% HSA by ELISA; assay type: functional, cell-based; conditions: filed as antagonist, time 16-24 hrs
In short: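 IL8 IC50 from the 2% HSA condition converted to free IC50 = IC50 × fu,medium, where fu,medium is estimated from human plasma protein binding fraction unbound and the serum percentage used in the assay.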

T1 sequence (O95136 whole entry): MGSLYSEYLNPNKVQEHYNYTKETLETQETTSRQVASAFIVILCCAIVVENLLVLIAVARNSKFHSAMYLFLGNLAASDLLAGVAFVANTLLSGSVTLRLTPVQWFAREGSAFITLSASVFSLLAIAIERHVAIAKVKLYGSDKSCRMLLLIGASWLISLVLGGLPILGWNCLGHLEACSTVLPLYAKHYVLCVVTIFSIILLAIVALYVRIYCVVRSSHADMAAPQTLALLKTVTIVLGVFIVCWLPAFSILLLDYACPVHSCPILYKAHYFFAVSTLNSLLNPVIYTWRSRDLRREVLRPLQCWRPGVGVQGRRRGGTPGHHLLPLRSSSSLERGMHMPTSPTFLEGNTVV
Sequence of Voltage-gated inwardly rectifying potassium channel KCNH2 (Q12809 whole entry): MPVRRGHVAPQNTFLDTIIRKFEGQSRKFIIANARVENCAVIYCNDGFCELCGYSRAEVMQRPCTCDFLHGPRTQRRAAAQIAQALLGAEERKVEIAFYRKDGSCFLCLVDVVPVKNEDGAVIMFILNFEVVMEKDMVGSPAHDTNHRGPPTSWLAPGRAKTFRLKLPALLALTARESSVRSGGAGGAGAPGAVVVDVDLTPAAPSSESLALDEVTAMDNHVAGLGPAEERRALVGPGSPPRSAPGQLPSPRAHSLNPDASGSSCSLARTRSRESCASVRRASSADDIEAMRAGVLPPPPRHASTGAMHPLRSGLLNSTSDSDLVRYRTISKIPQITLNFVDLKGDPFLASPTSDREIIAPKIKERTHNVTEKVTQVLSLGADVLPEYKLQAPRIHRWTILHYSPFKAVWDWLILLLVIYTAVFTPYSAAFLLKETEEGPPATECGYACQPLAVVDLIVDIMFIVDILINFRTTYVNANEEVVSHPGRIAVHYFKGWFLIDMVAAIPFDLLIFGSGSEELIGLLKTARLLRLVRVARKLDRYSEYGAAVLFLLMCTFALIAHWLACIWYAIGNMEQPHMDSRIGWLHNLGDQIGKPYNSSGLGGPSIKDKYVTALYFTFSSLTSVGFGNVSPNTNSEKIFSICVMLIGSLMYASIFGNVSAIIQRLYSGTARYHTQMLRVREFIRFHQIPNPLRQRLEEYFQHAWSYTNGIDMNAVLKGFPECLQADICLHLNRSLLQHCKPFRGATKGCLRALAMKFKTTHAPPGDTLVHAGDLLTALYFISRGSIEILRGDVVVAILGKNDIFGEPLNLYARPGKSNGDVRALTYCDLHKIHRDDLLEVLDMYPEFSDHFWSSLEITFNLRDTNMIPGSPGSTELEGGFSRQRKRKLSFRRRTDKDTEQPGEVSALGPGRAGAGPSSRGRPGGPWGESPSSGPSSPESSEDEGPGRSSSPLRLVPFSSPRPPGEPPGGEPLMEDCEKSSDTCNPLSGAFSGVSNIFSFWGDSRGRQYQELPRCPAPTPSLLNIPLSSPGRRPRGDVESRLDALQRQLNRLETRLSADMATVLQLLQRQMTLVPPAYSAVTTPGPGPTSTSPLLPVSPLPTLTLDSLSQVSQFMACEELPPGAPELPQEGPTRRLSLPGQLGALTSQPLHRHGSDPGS

- clearance [2]: 1.52 mL/min/kg
- clearance [3]: 1.67 mL/min/kg
- fraction unbound at 4 h, 5 µM [4]: < 0.001
- Vd [5]: 0.81 L/kg
- bioavailability [6]: 29%
- solubility thermodynamic [7]: 2.7 µg/mL (≈ 5.36 µM)
- IC50 [8]: 29 µM
- IC50 [9]: 8.8 µM
- CL free [10]: < 38.3 mL/min/kg
- half-life [11]: 2.3 h
- half-life [12]: 7.6 h
- Vd [13]: 0.35 L/kg
- clearance [14]: 4 mL/min/kg
- fraction unbound at 4 h, 5 µM [15]: 0.001
- solubility thermodynamic [16]: 23 µg/mL (≈ 45.7 µM)
- fraction unbound at 4 h, 5 µM [17]: 0.003
- IC50 [18]: 0.087 µM
- half-life [19]: 2.7 h
- CL free [20]: 140 mL/min/kg
- Vd [21]: 1.1 L/kg
- IC50 [22]: 0.029 µM
- bioavailability [23]: 64%
- fIC50 [24]: 0.6 nM
Compound: CCOc1cc(NC(=O)NCc2cc(C)c(-c3cn(C)nc3C(F)(F)F)nn2)cc(C(F)(F)F)n1
- inhibition (INH) [1]: Not Active
- Activity (Mus musculus): Active
- Activity (Fibroblast): Active
